4 compounds from ChEMBL document CHEMBL1150680, “Anti-inflammatory constituents and new pterocarpanoid of Crotalaria pallida” (J Nat Prod, 2003) can be followed below.

Series [1] concerns RAW264.7. Nature of the series: Antiinflammatory activity in LPS-stimulated mouse RAW264.7 cells assessed as inhibition of nitric oxide production pretreated 1 hr before LPS challenge. The class given is functional, cell-based. In short, it runs like this:
(§1)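 RAW 264.7 mouse macrophage-like cells in DMEM with 10% FCS, plated at 2 × 10⁵ cells/well and adhered overnight. Pretreated with test drug or DMSO (final ≤0.5%) for 1 h at 37 °C, then stimulated with LPS (E. coli 0111:B4, 1 μg/mL) for 24 h. Nitrite in the medium was measured by Griess reaction (A550) against a NaNO₂ standard curve. Mean ± SEM, n = 3.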

Series [2] deals with N9. Kind of series: Antiinflammatory activity in LPS/IFN-gamma-stimulated mouse N9 cells assessed as inhibition of nitric oxide production pretreated 1 hr before LPS/IFNgamma challenge.
Series [3] is described as follows: Antiinflammatory activity in fMLP/cytochalasin B stimulated rat neutrophils assessed as lysozyme release at 10 uM preincubated for 10 mins measured 45 mins after fMLP/cytochalasin B challenge relative to control. The class given is functional, Neutrophil. In a few lines:
(§2)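 Rat blood neutrophils were isolated in EDTA by dextran sedimentation, Ficoll-Hypaque and hypotonic lysis, then suspended in HBSS at 1 × 10⁷ cells/mL. Preincubated 10 min at 37 °C with drug or DMSO (final ≤0.5%), then challenged with fMLP (1 μM)/cytochalasin B (5 μg/mL). After 45 min, supernatant lysozyme and β-glucuronidase were expressed as percent of the Triton X-100 total content.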

The test system of series [4] is N9. Kind of series: Antiinflammatory activity in LPS/IFN-gamma-stimulated mouse N9 cells assessed as inhibition of nitric oxide production at 10 uM pretreated 1 hr before LPS/IFNgamma challenge relative to control.
Series [5] is described as follows: Antiinflammatory activity in fMLP/cytochalasin B stimulated rat neutrophils assessed as lysozyme release at 1 ug/ml preincubated for 10 mins measured 45 mins after fMLP/cytochalasin B challenge relative to control. The class given is functional, Neutrophil. Conditions: in the assay text read “1 uM” for “1 ug/ml”. In short, it runs like this:
as §2

The test system of series [6] is RAW264.7. Nature of the series: Antiinflammatory activity in LPS-stimulated mouse RAW264.7 cells assessed as inhibition of nitric oxide production at 30 uM pretreated 1 hr before LPS challenge relative to control. The class given is functional. In a few lines:
as §1

Series [7] can be described thus: Antiinflammatory activity in fMLP/cytochalasin B stimulated rat neutrophils assessed as beta-glucuronidase release at 3 ug/ml preincubated for 10 mins measured 45 mins after fMLP/cytochalasin B challenge relative to control. The class given is functional, Neutrophil. Conditions: in the assay text read “3 uM” for “3 ug/ml”. In short, it runs like this: as §2
Series [8] can be described thus: Antiinflammatory activity in fMLP/cytochalasin B stimulated rat neutrophils assessed as lysozyme release at 3 ug/ml preincubated for 10 mins measured 45 mins after fMLP/cytochalasin B challenge relative to control. The class given is functional, Neutrophil. Conditions: in the assay text read “3 uM” for “3 ug/ml”. In a few lines: as §2
The test system of series [9] is RAW264.7. Kind of series: Antiinflammatory activity in LPS-stimulated mouse RAW264.7 cells assessed as inhibition of nitric oxide production at 3 uM pretreated 1 hr before LPS challenge relative to control. The class given is functional. In a few lines: as §1
Series [10] in a line: Antiinflammatory activity in fMLP/cytochalasin B stimulated rat neutrophils assessed as inhibition of beta-glucuronidase release at 3 uM preincubated for 10 mins measured 45 mins after fMLP/cytochalasin B challenge relative to control. On the set-up: scale not given: the % may be the effect or the level left.
The subject of series [11] is RAW264.7. Kind of series: Toxicity in LPS-stimulated mouse RAW264.7 cells assessed as LDH release at 30 uM. The class given is cell-based. Conditions: raw264.7, 30 µM. In a few lines:
(§3)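 Cytotoxicity in LPS-stimulated RAW 264.7 or LPS/IFN-γ-stimulated N9 cultures, assessed by LDH release assay and trypan blue exclusion.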
(LDH in the medium is a marker of cell lysis.)

A short description of series [12]: Antiinflammatory activity in fMLP/cytochalasin B stimulated rat neutrophils assessed as inhibition of lysozyme release at 3 ug/ml preincubated for 10 mins measured 45 mins after fMLP/cytochalasin B challenge relative to control. The class given is functional. Conditions: Neutrophil. In a few lines: as §2
The nature of series [13]: Antiinflammatory activity in fMLP/cytochalasin B stimulated rat neutrophils assessed as inhibition of lysozyme release at 10 uM preincubated for 10 mins measured 45 mins after fMLP/cytochalasin B challenge relative to control. Conditions: Neutrophil. The class given is functional. In a few lines:
as §2

Series [14] is described as follows: Antiinflammatory activity in fMLP/cytochalasin B stimulated rat neutrophils assessed as inhibition of beta-glucuronidase release at 10 uM preincubated for 10 mins measured 45 mins after fMLP/cytochalasin B challenge relative to control. The class given is functional, Neutrophil. Details: Activity: scale not given: the % may be the effect or the level left. In a few lines: as §2

Series [15] is described as follows: Antiinflammatory activity in fMLP/cytochalasin B stimulated rat neutrophils assessed as inhibition of lysozyme release preincubated for 10 mins measured 45 mins after fMLP/cytochalasin B challenge. The class given is functional, cell-based. Conditions: Neutrophil. In a few lines: as §2
Series [16] in a line: Antiinflammatory activity in fMLP/cytochalasin B stimulated rat neutrophils assessed as beta-glucuronidase release at 10 uM preincubated for 10 mins measured 45 mins after fMLP/cytochalasin B challenge relative to control. The class given is functional, Neutrophil. In a few lines: as §2
Series [17] can be described thus: Antiinflammatory activity in fMLP/cytochalasin B stimulated rat neutrophils assessed as inhibition of beta-glucuronidase release at 1 ug/ml preincubated for 10 mins measured 45 mins after fMLP/cytochalasin B challenge relative to control. The class given is functional, Neutrophil. Details: scale not given: the % may be the effect or the level left. Conditions: in the assay text read “1 uM” for “1 ug/ml”. In a few lines:
as §2

Series [18] in a line: Antiinflammatory activity in fMLP/cytochalasin B stimulated rat neutrophils assessed as beta-glucuronidase release at 1 ug/ml preincubated for 10 mins measured 45 mins after fMLP/cytochalasin B challenge relative to control. The class given is functional, Neutrophil. Conditions: in the assay text read “1 uM” for “1 ug/ml”. In short, it runs like this: as §2
Series [19] can be described thus: Antiinflammatory activity in fMLP/cytochalasin B stimulated rat neutrophils assessed as inhibition of beta-glucuronidase release preincubated for 10 mins measured 45 mins after fMLP/cytochalasin B challenge. The class given is functional, cell-based. Conditions: Neutrophil. In short, it runs like this:
as §2

Series [20] relates to N9. Kind of series: Antiinflammatory activity in LPS/IFN-gamma-stimulated mouse N9 cells assessed as inhibition of nitric oxide production at 3 uM pretreated 1 hr before LPS/IFNgamma challenge relative to control. The class given is functional. In a few lines:
(§4)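 N9 murine microglial line in Iscove's modified DMEM with 5% heat-inactivated FCS, 8 × 10⁴ cells/well. Pretreated for 1 h at 37 °C with drug or DMSO (final ≤0.5%), then stimulated with LPS (10 ng/mL) plus IFN-γ (10 unit/mL) for 24 h. Medium nitrite was read by Griess reaction at 550 nm with a NaNO₂ standard. Mean ± SEM, n = 3.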

Series [21] concerns RAW264.7. Nature of the series: Antiinflammatory activity in LPS-stimulated mouse RAW264.7 cells assessed as inhibition of nitric oxide production at 10 uM pretreated 1 hr before LPS challenge relative to control. The class given is functional. In short, it runs like this: as §1
The subject of series [22] is N9. Kind of series: Toxicity in LPS/IFN-gamma-stimulated mouse N9 cells assessed as LDH release at 30 uM. The class given is cell-based. Conditions: n9, 30 µM. In short, it runs like this: as §3
Series [23] can be described thus: Antiinflammatory activity in fMLP/cytochalasin B stimulated rat neutrophils assessed as inhibition of beta-glucuronidase release at 30 uM preincubated for 10 mins measured 45 mins after fMLP/cytochalasin B challenge relative to control. The class given is functional. Conditions: Neutrophil, read-out: INH. In short, it runs like this:
as §2

The nature of series [24]: Antiinflammatory activity in fMLP/cytochalasin B stimulated rat neutrophils assessed as lysozyme release at 30 uM preincubated for 10 mins measured 45 mins after fMLP/cytochalasin B challenge relative to control. The class given is functional, Neutrophil. In short, it runs like this: as §2
Series [25] in a line: Antiinflammatory activity in fMLP/cytochalasin B stimulated rat neutrophils assessed as beta-glucuronidase release at 30 uM preincubated for 10 mins measured 45 mins after fMLP/cytochalasin B challenge relative to control. The class given is functional, Neutrophil. In short, it runs like this: as §2
Series [26] in a line: Antiinflammatory activity in fMLP/cytochalasin B stimulated rat neutrophils assessed as inhibition of lysozyme release at 30 uM preincubated for 10 mins measured 45 mins after fMLP/cytochalasin B challenge relative to control. The class given is functional. Conditions: Neutrophil. In a few lines:
as §2

Series [27] has as its system N9. Nature of the series: Antiinflammatory activity in LPS-stimulated mouse N9 cells assessed as inhibition of nitric oxide production at 1 uM pretreated 1 hr before LPS challenge relative to control. The class given is functional. In a few lines:
as §4

In general, IC50 refers to the concentration that gives 50% inhibition. Regarding `CC(=N)NCc1cccc(CN)c1` [1400W], the IC50 is 2.3 µM with RAW264.7 [1] and 3.6 µM in the series on N9 [2].

Consider `C=C(C)c1cc2c3c(ccc2o1)[C@@H]1COc2cc(O)ccc2[C@@H]1O3` [CROTAFURAN A], for which the Activity is recorded as 23.6% in [3]; 54.2% in series [5]; 24.8% in series [7]; 46.9% in series [8]; 33.4% in [10]; “Toxic” in the series on RAW264.7 [11]. Moreover, the Activity was 55.8% in series [14]; 16.5% in series [16]; 6.9% in series [17]; 34.7% in series [18]; “Toxic” in the series with N9 [22]. Also, the inhibition at 10 µM in the series with N9 [4] is 45.6%; in series [13], 56.2%; in the series on RAW264.7 [21], 20.6%. For the same compound, the inhibition at 30 µM in the series on RAW264.7 [6] was determined as 59.5%. The inhibition at 3 µM in the series on RAW264.7 [9] is -5.1%; in the series on N9 [20], 15.4%. The IC50 was determined as 23 µM with RAW264.7 [1], 9.5 µM in series [15] and 7.8 µM in series [19]. Also, the inhibition at 3 µg/mL in [12] was determined as 14%.

Regarding `CC(=O)c1cc2c3c(ccc2o1)[C@@H]1COc2cc(O)ccc2[C@@H]1O3` [CROTAFURAN B], the Activity in [3] is recorded as 58.9%; with RAW264.7 [11], “Toxic”; in series [24], 55.1%; in series [16] it was 37.7%; in [25], 35.3%; with N9 [22], “Toxic”. In addition, the inhibition at 10 µM was 50.4% in the series with N9 [4]; -7.8% in series [13]; -0.9% in series [14] (Rattus norvegicus, Neutrophil); 25.6% with RAW264.7 [21]. Further, the inhibition at 30 µM is 64.4% in the series with RAW264.7 [6], 5.1% in [23] and -0.4% in series [26]. Moreover, the inhibition at 3 µM with RAW264.7 [9] stood at 3.2%; in the series with N9 [20], 29%. Moreover, the IC50 amounted to 19 µM in the series with RAW264.7 [1] and 9.4 µM in the series on N9 [2]. For the same compound, the inhibition at 1 µM with N9 [27] is 4.2%.

Consider `CN1CCN(CCCN2c3ccccc3Sc3ccc(C(F)(F)F)cc32)CC1` [TRIFLUOPERAZINE], for which the IC50 in series [19] is 12.2 µM.
